Experimental data: ChEMBL document CHEMBL1122384, “Synthesis and evaluation of 24-(isopropyl[75Se]seleno)chol-5-en-3 beta-ol” (J Med Chem, 1983)

Experiments:
Type in all cases: functional
[1] = Adrenal/Tissue ratio calculated from percent dose per gram of tissue determined after 1 day intravenous administration from blood
In short: (§1)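 Female Fischer 344 rats (160–180 g), fed ad libitum. Steroid dissolved in EtOH, formulated in Tween 80–EtOH–saline, 5–10 μCi in 1 mL given into a lateral tail vein under light Et₂O anesthesia. Organs removed 1 day post-injection, rinsed, blotted, weighed and gamma counted, 3 rats per time point. Ratios taken from adrenal vs tissue % dose/g.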

[2] = Adrenal/Tissue ratio calculated from percent dose per gram of tissue determined after 1 day intravenous administration from kidney; in short: as §1
[3] = Adrenal/Tissue ratio calculated from percent dose per gram of tissue determined after 1 day intravenous administration from ovaries; in short: as §1
[4] = Adrenal/Tissue ratio calculated from percent dose per gram of tissue determined after 1 day intravenous administration from liver; in short: as §1
[5] = Adrenal/Tissue ratio calculated from percent dose per gram of tissue determined after 1 day intravenous administration from spleen; in short: as §1
[6] = Adrenal/Tissue ratio calculated from percent dose per gram of tissue determined after 1 day intravenous administration from lung; in short: as §1
[7] = Adrenal/Tissue ratio calculated from percent dose per gram of tissue determined after 1 day intravenous administration from pancreas
In short: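 Female Fischer 344 rats (160–180 g), food and water ad libitum, lightly anaesthetized with Et2O. [75Se]-labelled steroid was given in Tween 80–EtOH–saline, 5–10 μCi, by lateral tail-vein injection. Rats were killed by decapitation under Et2O; organs were rinsed, blotted, weighed and gamma-counted. Adrenal/tissue ratio is from % dose/g, mean of three rats per time point.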

Compound | Ratio [1] | Ratio [2] | Ratio [3] | Ratio [4] | Ratio [5] | Ratio [6] | Ratio [7]
CC(C)CCCC(C)C1CCC2C3CC(CI)C4=C(CCC(O)C4)C3CCC12C (configuration not stated) | 92.1 | 107.8 | 3 | 52.2 |  |  | 
CC(C)[Te]CCCC(C)C1CCC2C3CC=C4CC(O)CCC4(C)C3CCC12C (configuration not stated) | 54.8 | 56.2 | 4.9 | 27.1 | 14 | 18.7 | 122
C[Se]C[C@@H]1CC2C(CCC3(C)C(C(C)CCCC(C)C)CCC23)C2=C1CC(O)CC2 (some centres not stated) [SCINTIDREN] | 105 | 52.5 | 3.2 | 42 | 27.1 | 28.9 | 
